Assay results published in ChEMBL document CHEMBL3865796, “Novel (2,6-difluorophenyl)(2-(phenylamino)pyrimidin-4-yl)methanones with restricted conformation as potent non-nucleoside reverse transcriptase inhibitors against HIV-1” (Eur J Med Chem, 2016).

How the values were obtained:
[1] = Inhibition of wild type HIV-1 3B reverse transcriptase infected in human MT4 cells assessed as inhibition of viral replication after 5 days by cell titer glo based luciferase reporter gene assay; conditions: Human immunodeficiency virus 1, 3B, MT4, 120 h
[2] = Cytotoxicity against human MT4 cells assessed as decrease in cell viability after 5 days by cell titer glo based luciferase reporter gene assay; type: toxicity
In short: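 Mock-infected MT-4 cells (pre-treated with RPMI) in complete RPMI (10% FBS, 1% P/S) received 1:3 serial DMSO dilutions of compound, further diluted 200-fold into medium, in a 384-well format. Incubated 5 days at 37 °C in a humidified incubator. Viability was read as CellTiter-Glo luminescence. CC50 is the concentration giving a 50% fall in signal, from a sigmoidal dose-response fit.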

[3] = Selectivity index, ratio of CC50 for human MT4 cells to EC50 for wild type HIV-1 3B reverse transcriptase infected in human MT4 cells; type: toxicity, cell-based; conditions: read-out: Ratio CC50/EC50
[4] = Inhibition of wild type HIV-1 3B reverse transcriptase infected in human MT4 cells assessed as inhibition of virus-induced cytopathic effect after 5 days incubation by Cell Titer Glo luminescence assay; conditions: Human immunodeficiency virus 1, 3B

With `N#Cc1ccc(Nc2nc(C(=O)c3ccc(C#N)cc3)ncc2Br)cc1` the EC50 [1] was 27.7 µM, the CC50 at 120 h [2] was > 57 µM and the selectivity ratio [3] was > 2.06.

For `COc1cc(F)c(C(=O)c2nc(Nc3ccc(C#N)cc3Br)ncc2Br)c(F)c1`, the EC50 [1] was 18.9 µM, the CC50 at 120 h [2] was > 57 µM and the selectivity ratio [3] was > 3.02.

With `N#Cc1ccc(Nc2nccc(C(=O)c3ccc(C#N)cc3)n2)cc1` the EC50 [1] was 4.5 µM, the CC50 at 120 h [2] was > 57 µM and the selectivity ratio [3] was > 12.7.

In the case of `N#Cc1ccc(C(=O)c2nccc(Cl)n2)cc1`, the EC50 [1] is reported as > 57 µM, the CC50 at 120 h [2] is reported as 16.5 µM and the selectivity ratio [3] is reported as < 0.29.

With `COc1cc(F)c(C(=O)c2ccnc(Cl)n2)c(F)c1` the EC50 [1] was > 57 µM, the CC50 at 120 h [2] was > 57 µM and the selectivity ratio [3] was 1.

With `O=C(c1ccnc(Cl)n1)c1c(F)cc(Br)cc1F` the EC50 [1] was > 57 µM, the CC50 at 120 h [2] was > 57 µM and the selectivity ratio [3] was 1.

In the case of `N#Cc1ccc(Nc2ccnc(C(O)c3ccc(C#N)cc3)n2)cc1` (stereo not given), the EC50 [1] is reported as > 57 µM, the CC50 at 120 h [2] is reported as > 57 µM and the selectivity ratio [3] is reported as 1.

In the case of `COc1ccc(C(=O)c2nc(Nc3ccc(C#N)cc3)ncc2Br)cc1`, the EC50 [1] is reported as > 57 µM, the CC50 at 120 h [2] is reported as 2.45 µM and the selectivity ratio [3] is reported as < 0.04.

For `COc1cc(F)c(C(=O)c2ccnc(Nc3ccc(C#N)cc3)n2)c(F)c1`, the EC50 [1] was 0.004 µM, the CC50 at 120 h [2] was > 57 µM and the selectivity ratio [3] was > 14200.

For `COc1ccc(C(=O)c2ccnc(Nc3ccc(C#N)cc3)n2)cc1`, the EC50 [1] was 0.814 µM, the CC50 at 120 h [2] was > 57 µM and the selectivity ratio [3] was > 70. The EC50 [4] was 0.239 µM.

For `N#Cc1ccc(Nc2ccnc(C(=O)c3ccc(C#N)cc3)n2)cc1`, the EC50 [1] was 43 µM, the CC50 at 120 h [2] was > 57 µM and the selectivity ratio [3] was > 1.33.

For `N#Cc1cc(F)c(C(=O)c2ccnc(Cl)n2)c(F)c1`, the EC50 [1] was > 57 µM, the CC50 at 120 h [2] was 30.5 µM and the selectivity ratio [3] was < 0.54.

With `O=C(c1ccnc(Cl)n1)c1c(F)cc(F)cc1F` the EC50 [1] was > 57 µM, the CC50 at 120 h [2] was 40.1 µM and the selectivity ratio [3] was < 0.7.

In the case of `COc1ccc(C(=O)c2ccnc(Cl)n2)cc1`, the EC50 [1] is reported as > 57 µM, the CC50 at 120 h [2] is reported as 39.6 µM and the selectivity ratio [3] is reported as < 0.69.

In the case of `COc1cc(F)c(C(=O)c2nc(Nc3ccc(C#N)cc3)ncc2Br)c(F)c1`, the EC50 [1] is reported as 0.069 µM, the CC50 at 120 h [2] is reported as 38.7 µM and the selectivity ratio [3] is reported as 561.

In the case of `N#Cc1ccc(Nc2cc(F)c(C(=O)c3ccnc(Nc4ccc(C#N)cc4)n3)c(F)c2)cc1`, the EC50 [1] is reported as 0.31 µM, the CC50 at 120 h [2] is reported as 51.9 µM and the selectivity ratio [3] is reported as 167.

For `N#Cc1ccc(C(=O)c2ccnc(Cl)n2)cc1`, the EC50 [1] was > 57 µM, the CC50 at 120 h [2] was 31.9 µM and the selectivity ratio [3] was < 0.56.

With `N#Cc1ccc(Nc2ncc(Br)c(C(=O)c3ccc(C#N)cc3)n2)cc1` the EC50 [1] was 7.4 µM, the CC50 at 120 h [2] was > 57 µM and the selectivity ratio [3] was > 7.7.

With `N#Cc1ccc(Nc2ncc(Br)c(C(=O)c3c(F)cc(O)cc3F)n2)cc1` the EC50 [1] was > 57 µM, the CC50 at 120 h [2] was > 57 µM and the selectivity ratio [3] was 1.

In the case of `N#Cc1ccc(Nc2nccc(C(=O)c3c(F)cc(F)cc3F)n2)cc1`, the EC50 [1] is reported as 0.034 µM, the CC50 at 120 h [2] is reported as > 57 µM and the selectivity ratio [3] is reported as > 1680.

In the case of `N#Cc1ccc(Nc2nccc(C(O)c3ccc(C#N)cc3)n2)cc1` (stereo not given), the EC50 [1] is reported as 3.7 µM, the CC50 at 120 h [2] is reported as > 57 µM and the selectivity ratio [3] is reported as > 15.4.

In the case of `N#Cc1ccc(Nc2nccc(C(=O)c3c(F)cc(C#N)cc3F)n2)cc1`, the EC50 [1] is reported as 0.051 µM, the CC50 at 120 h [2] is reported as > 57 µM and the selectivity ratio [3] is reported as > 1120.

For `O=C1Nc2ccc(Cl)cc2[C@@](C#CC2CC2)(C(F)(F)F)O1` [EFAVIRENZ], the EC50 [1] was 0.001 µM and the CC50 at 120 h [2] was 20.6 µM.

`Cc1cc(C#N)cc(C)c1Oc1nc(Nc2ccc(C#N)cc2)nc(N)c1Br` [ETRAVIRINE] gave a CC50 at 120 h [2] of 5.88 µM.
